The structures appear in SMILES notation. Calls of active or inactive are those of the source. No cut-off for these calls is given here.

The IC50 is the midpoint of a concentration-inhibition curve.

For assay [1], the system named is HCT-116. As to the kind of experiment: Induction of apoptosis in human HCT-116 cells assessed as increase in late apoptotic cells incubated for 48 hrs by annexin-V and propidium iodide staining based flow cytometry analysis. Format: functional, cell-based. As to conditions: dose microM 0.5-2.5, time 48.0 hrs. On the technique in general: Flow cytometry measures light scatter and fluorescence of single cells or particles in a stream.

Assay [2] deals with HCT-116. Description: Induction of apoptosis in human HCT-116 cells assessed as viable cells at 2.5 uM incubated for 48 hrs by annexin-V and propidium iodide staining based flow cytometry analysis (reference value: 96.29 %). The class given is functional. Conditions: read-out: Activity.
Assay [3] has as its system HCT-116. Description: Induction of ROS production in human HCT-116 cells incubated for 24 hrs by DCFDA staining based fluorescence microscopic analysis. Format: functional, cell-based. As to conditions: dose microM 0.5-2.5, time 24.0 hrs. The essentials:
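For intracellular ROS, HCT-116 cells were incubated at 0.5, 1 and 2.5 µM for 24 h and stained with DCFDA. Cells were imaged by fluorescence microscopy, and DCF fluorescence was quantified at 480/535 nm excitation/emission in arbitrary units against control.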

The subject of assay [4] is HCT-116. Description: Induction of apoptosis in human HCT-116 cells assessed as loose cell structure at 0.5 to 2.5 uM incubated for 48 hrs by DAPI staining based fluorescence microscopic analysis. The class given is functional. Conditions: dose microM 0.5-2.5, time 48.0 hrs. The essentials:
(§1)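 Nuclear morphology was imaged by fluorescence microscopy using a DAPI filter at 200×; untreated cells served as control.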

The subject of assay [5] is HCT-116. Description: Induction of apoptosis in human HCT-116 cells assessed as micronuclei formation at 0.5 to 2.5 uM incubated for 48 hrs by DAPI staining based fluorescence microscopic analysis. The class given is functional, cell-based. As to conditions: dose microM 0.5-2.5, time 48.0 hrs. The essentials: as §1
For assay [6], the system named is HCT-116. As to the kind of experiment: Induction of apoptosis in human HCT-116 cells assessed as irregular distribution of chromatin at 0.5 to 2.5 uM incubated for 24 hrs by acridine orange staining based microscopic analysis. Format: functional, cell-based. Conditions: dose microM 0.5-2.5, time 24.0 hrs. The essentials: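 HCT-116 cells were incubated at 0.5, 1.0 and 2.5 µM for 24 h and stained with acridine orange. Green fluorescence (excitation 480-490 nm), chromatin distribution and blebbing were inspected microscopically at 200× against untreated controls.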

In assay [7] the test system is HCT-116. As to the kind of experiment: Cytotoxicity against human HCT-116 cells assessed as induction of cell morphological changes at 0.5 to 2.5 uM incubated for 48 hrs by phase contrast microscopy. Format: functional, cell-based. Conditions: dose microM 0.5-2.5, time 48.0 hrs.
Assay [8] has as its system HCT-116. As to the kind of experiment: Inhibition of colony formation in human HCT-116 cells incubated for 10 days by crystal violet staining based assay. As to conditions: dose microM 0.25-1, time 10.0 day. Format: functional, cell-based. The essentials:
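HCT-116 cells exposed in medium to 0.25, 0.5 and 1 μM over 10 days to allow colonies to form. Colonies visualised by crystal violet staining and counted relative to untreated control cells.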

Assay [9] concerns HCT-116. Description: Induction of cell cycle arrest in human HCT-116 cells assessed as G0/G1 phase incubated for 48 hrs by propidium iodide based flow cytometry analysis. The class given is functional. As to conditions: dose microM 0.5-2.5, time 48.0 hrs.
Assay [10] concerns HCT-116. Description: Induction of cell cycle arrest in human HCT-116 cells assessed as G2/M phase at 1 uM incubated for 48 hrs by propidium iodide based flow cytometry analysis (reference value: 15.3 %). Format: functional.
The subject of assay [11] is HCT-116. Description: Induction of cell cycle arrest in human HCT-116 cells assessed as S phase at 2.5 uM incubated for 48 hrs by propidium iodide based flow cytometry analysis (reference value: 7.8 %). Format: functional.
The subject of assay [12] is HCT-116. Description: Induction of cell cycle arrest in human HCT-116 cells assessed as S phase at 0.5 uM incubated for 48 hrs by propidium iodide based flow cytometry analysis (reference value: 7.8 %). The class given is functional.
In assay [13] the test system is HCT-116. Description: Induction of cell cycle arrest in human HCT-116 cells assessed as G0/G1 phase at 0.5 uM incubated for 48 hrs by propidium iodide based flow cytometry analysis (reference value: 28.2 %). The class given is functional.
The test system of the next assay is MDA-MB-231. As to the kind of experiment: Cytotoxicity against human MDA-MB-231 cells assessed as reduction in cell viability incubated for 48 hrs by MTT assay. Format: functional, cell-based. As to conditions: MDA-MB-231, 48 h. The essentials: (§2)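 Cancer cell lines were exposed to drug for 48 h, and the 50% inhibitory concentration was determined. Values are averages of three individual experiments. A549, HCT-116, BT-474 and MDA-MB-231 are human lines; B16F10 is a murine melanoma line.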

The test system of a further assay is B16-F10. Description: Cytotoxicity against mouse B16-F10 cells assessed as reduction in cell viability incubated for 48 hrs by MTT assay. Format: functional, cell-based. As to conditions: B16-F10, 48 h. The essentials:
as §2
For orientation: Tetrazolium dyes change colour on reduction, which living cells bring about.

In the next assay the test system is A549. Description: Cytotoxicity against human A549 cells assessed as reduction in cell viability incubated for 48 hrs by MTT assay. As to conditions: A549, 48 h. Format: functional, cell-based. The essentials:
as §2

For assay [14], the system named is HCT-116. Description: Cytotoxicity against human HCT-116 cells assessed as reduction in cell viability incubated for 48 hrs by MTT assay. The class given is functional, cell-based. As to conditions: HCT-116, 48 h. The essentials:
as §2

The test system of assay [15] is HCT-116. As to the kind of experiment: Induction of apoptosis in human HCT-116 cells assessed as condensed DNA at 0.5 to 2.5 uM incubated for 48 hrs by DAPI staining based fluorescence microscopic analysis. Conditions: dose microM 0.5-2.5, time 48.0 hrs. The class given is functional, cell-based. The essentials: as §1

For the compound `O=C(/C=C\Nc1ccc(Cl)cc1)c1nc(-c2ccc(F)cc2)n2ccccc12`, the Activity result in the assay with HCT-116 [1] is “Dose-dependent effect”; in the assay with HCT-116 [3], “Dose-dependent effect”; with HCT-116 [9] it was “Dose-dependent effect”; with HCT-116 [10] it was 16.4%; in the assay on HCT-116 [11], 8.5%; in the assay with HCT-116 [12], 7%. Moreover, the Activity in the assay on HCT-116 [13] came to 31.5%. The viability at 2.5 µM in the assay on HCT-116 [2] was found to be 77.4%. Further, the outcome in the assay with HCT-116 [4], in the assay with HCT-116 [5], in the assay on HCT-116 [6], in the assay with HCT-116 [7] and in the assay with HCT-116 [15] was Active. Also, the inhibition result in the assay on HCT-116 [8] is “Dose-dependent effect”. For the same compound, the half-inhibitory concentration (IC50) was found to be 4.25 µM with MDA-MB-231, 11 µM with B16-F10, 5.09 µM in the assay with A549 and 1.21 µM in the assay with HCT-116 [14].
